From ChEMBL document CHEMBL1212734, “In vitro pharmacodynamics of levofloxacin and other aerosolized antibiotics under multiple conditions relevant to chronic pulmonary infection in cystic fibrosis” (2010)
Converted amounts (≈) assume the structure as drawn.

What was measured:
Assay type in all cases: functional
Pseudomonas aeruginosa [1] = assay: Antibacterial activity against Pseudomonas aeruginosa PA880 assessed as time required for reduction of bacterial load to 3 log CFU/ml at 0.2 mg/ml up to 48 hrs by time-kill assay
Summary of the method: (§1)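 Overnight cultures were diluted and grown at 37°C to OD600 ≈0.3, then set at 5 × 10^5–1 × 10^6 CFU/ml in 10 ml CAMHB. Drug was added at 0.2, 0.6 or 2.0 mg/ml, and cultures were shaken at 37°C. Samples taken at 0, 0.5, 1, 2, 4, 8 and 24 h were washed twice in CAMHB, diluted in saline and plated on Mueller-Hinton agar. Plates were incubated up to 48 h before colony counting.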

Pseudomonas aeruginosa [2] = assay: Antibacterial activity against Pseudomonas aeruginosa PA1054 assessed as inhibition of biofilm formation by microtiter plate reader assay; conditions: for MIC: Pseudomonas aeruginosa, PA1054
Summary of the method: (§2)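 Biofilms of cystic fibrosis P. aeruginosa isolates were grown and tested by a previously described method. The endpoint was the biofilm inhibitory concentration, the drug level that prevents biofilm cell growth, compared against planktonic broth-microdilution MICs.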

[3] = tested on: Stenotrophomonas maltophilia; assay: Antibacterial activity against Stenotrophomonas maltophilia by broth dilution method
Pseudomonas aeruginosa [4] = assay: Antibacterial activity against Pseudomonas aeruginosa PA899 assessed as time required for reduction of bacterial load to 3 log CFU/ml at 0.2 mg/ml up to 48 hrs by time-kill assay; summary of the method: as §1
Pseudomonas aeruginosa [5] = assay: Antibacterial activity against Pseudomonas aeruginosa PA880 by broth dilution method
Summary of the method: (§3)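 Broth microdilution MIC per CLSI reference method; twofold serial dilutions in cation-adjusted Mueller-Hinton broth. […] Endpoint read by OD600 and confirmed visually.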

Pseudomonas aeruginosa [6] = assay: Antibacterial activity against Pseudomonas aeruginosa PA1022 by broth dilution method
Pseudomonas aeruginosa [7] = assay: Antibacterial activity against Pseudomonas aeruginosa PA1036 assessed as time required for reduction of bacterial load to 3 log CFU/ml at 0.2 mg/ml up to 48 hrs by time-kill assay; summary of the method: as §1
Pseudomonas aeruginosa [8] = assay: Antibacterial activity against Pseudomonas aeruginosa PA5026 assessed as time required for reduction of bacterial load to 3 log CFU/ml at 2 mg/ml up to 48 hrs by time-kill assay; summary of the method: as §1
Pseudomonas aeruginosa [9] = assay: Antibacterial activity against Pseudomonas aeruginosa PA5020 assessed as time required for reduction of bacterial load to 3 log CFU/ml at 0.6 mg/ml up to 48 hrs by time-kill assay; summary of the method: as §1
Pseudomonas aeruginosa [10] = assay: Antibacterial activity against Pseudomonas aeruginosa PA876 by broth dilution method; summary of the method: as §3
Pseudomonas aeruginosa [11] = assay: Antibacterial activity against Pseudomonas aeruginosa PA1036 assessed as time required for reduction of bacterial load to 3 log CFU/ml at 2 mg/ml up to 48 hrs by time-kill assay; summary of the method: as §1
Pseudomonas aeruginosa [12] = assay: Antibacterial activity against Pseudomonas aeruginosa ATCC 27853 assessed as time required for reduction of bacterial load to 3 log CFU/ml at 0.6 mg/ml up to 48 hrs by time-kill assay
Pseudomonas aeruginosa [13] = assay: Antibacterial activity against Pseudomonas aeruginosa PA5043 assessed as inhibition of biofilm formation by microtiter plate reader assay; summary of the method: as §2
Pseudomonas aeruginosa [14] = assay: Antibacterial activity against Pseudomonas aeruginosa PA5063 assessed as inhibition of biofilm formation by microtiter plate reader assay; summary of the method: as §2
Pseudomonas aeruginosa [15] = assay: Antibacterial activity against Pseudomonas aeruginosa PA1042 assessed as time required for reduction of bacterial load to 3 log CFU/ml at 2 mg/ml up to 48 hrs by time-kill assay; summary of the method: as §1
Pseudomonas aeruginosa [16] = assay: Antibacterial activity against Pseudomonas aeruginosa PA880 assessed as time required for reduction of bacterial load to 3 log CFU/ml at 0.6 mg/ml up to 48 hrs by time-kill assay; summary of the method: as §1
Pseudomonas aeruginosa [17] = assay: Antibacterial activity against Pseudomonas aeruginosa PA5026 by broth dilution method; summary of the method: as §3
Pseudomonas aeruginosa [18] = assay: Antibacterial activity against Pseudomonas aeruginosa PA1042 by broth dilution method; summary of the method: as §3
Pseudomonas aeruginosa [19] = assay: Antibacterial activity against Pseudomonas aeruginosa ATCC 27853 by broth dilution method; summary of the method: as §3
Pseudomonas aeruginosa [20] = assay: Antibacterial activity against Pseudomonas aeruginosa PA1042 assessed as inhibition of biofilm formation by microtiter plate reader assay; summary of the method: as §2
Pseudomonas aeruginosa [21] = assay: Antibacterial activity against Pseudomonas aeruginosa PA5043 by broth dilution method; summary of the method: as §3
Pseudomonas aeruginosa [22] = assay: Antibacterial activity against Pseudomonas aeruginosa PA876 assessed as time required for reduction of bacterial load to 3 log CFU/ml at 2 mg/ml up to 48 hrs by time-kill assay; summary of the method: as §1
Pseudomonas aeruginosa [23] = assay: Antibacterial activity against Pseudomonas aeruginosa ATCC 27853 assessed as time required for reduction of bacterial load to 3 log CFU/ml at 2 mg/ml up to 48 hrs by time-kill assay
Pseudomonas aeruginosa [24] = assay: Antibacterial activity against Pseudomonas aeruginosa PA861 assessed as time required for reduction of bacterial load to 3 log CFU/ml at 0.2 mg/ml up to 48 hrs by time-kill assay; summary of the method: as §1
Pseudomonas aeruginosa [25] = assay: Antibacterial activity against Pseudomonas aeruginosa PA881 assessed as time required for reduction of bacterial load to 3 log CFU/ml at 2 mg/ml up to 48 hrs by time-kill assay; summary of the method: as §1
Pseudomonas aeruginosa [26] = assay: Antibacterial activity against Pseudomonas aeruginosa PA1036 assessed as time required for reduction of bacterial load to 3 log CFU/ml at 0.6 mg/ml up to 48 hrs by time-kill assay; summary of the method: as §1
Pseudomonas aeruginosa [27] = assay: Antibacterial activity against Pseudomonas aeruginosa PA1022 assessed as time required for reduction of bacterial load to 3 log CFU/ml at 0.2 mg/ml up to 48 hrs by time-kill assay; summary of the method: as §1
Burkholderia cepacia = assay: Antibacterial activity against Burkholderia cepacia clinical isolates by broth dilution method
Pseudomonas aeruginosa [28] = assay: Antibacterial activity against Pseudomonas aeruginosa PAM1032 overexpressing multidrug efflux pump MexAB-OprM by broth dilution method

| Compound | Time (Pseudomonas aeruginosa [1]) | BBC (Pseudomonas aeruginosa [2]) | MIC50 [3] | MIC90 [3] | Time (Pseudomonas aeruginosa [4]) | Time (Pseudomonas aeruginosa [7]) | Time (Pseudomonas aeruginosa [8]) | Time (Pseudomonas aeruginosa [9]) | MIC90 (Pseudomonas aeruginosa [10]) | Time (Pseudomonas aeruginosa [11]) | Time (Pseudomonas aeruginosa [12]) | BBC (Pseudomonas aeruginosa [13]) | BBC (Pseudomonas aeruginosa [14]) | Time (Pseudomonas aeruginosa [15]) | Time (Pseudomonas aeruginosa [16]) | MIC (Pseudomonas aeruginosa [17]) | BBC (Pseudomonas aeruginosa [20]) | Time (Pseudomonas aeruginosa [22]) | Time (Pseudomonas aeruginosa [23]) | Time (Pseudomonas aeruginosa [24]) | also measured |
| --- | --- | --- | --- | --- | --- | --- | --- | --- | --- | --- | --- | --- | --- | --- | --- | --- | --- | --- | --- | --- | --- |
| C[C@H]1[C@H](NC(=O)/C(=N\OC(C)(C)C(=O)O)c2csc(N)n2)C(=O)N1S(=O)(=O)O [AZTREONAM] | 4 h | >64 µg/mL | > 128 µg/mL | > 128 µg/mL | >24 h | >24 h | >24 h | >24 h | > 128 µg/mL | 24 h | 24 h | >64 µg/mL | >256 µg/mL | 2 h | 4 h | > 128 µg/mL | >8 µg/mL | >24 h | 24 h | >24 h | MIC (Pseudomonas aeruginosa [2]): 4 µg/mL (≈ 9.19 µM); MIC (Pseudomonas aeruginosa [5]): 0.5 µg/mL (≈ 1.15 µM); MIC (Pseudomonas aeruginosa [6]): 16 µg/mL (≈ 36.7 µM); MIC (Pseudomonas aeruginosa [18]): 0.5 µg/mL (≈ 1.15 µM); MIC (Pseudomonas aeruginosa [19]): 4 µg/mL (≈ 9.19 µM); MIC (Pseudomonas aeruginosa [21]): 1 µg/mL (≈ 2.3 µM); Time (Pseudomonas aeruginosa [25]): 8 h; Time (Pseudomonas aeruginosa [26]): 24 h; Time (Pseudomonas aeruginosa [27]): >24 h |
| C[C@H]1COc2c(N3CCN(C)CC3)c(F)cc3c(=O)c(C(=O)O)cn1c23.C[C@H]1COc2c(N3CCN(C)CC3)c(F)cc3c(=O)c(C(=O)O)cn1c23.O [LEVOFLOXACIN] | <=0.5 hr | 1 µg/mL | 2 µg/mL | 8 µg/mL | <=0.5 hr | <=0.5 hr | <=0.5 hr | 4 h | 8 µg/mL | <=0.5 hr | <=0.5 hr | 1 µg/mL | 1 µg/mL | <=0.5 hr | <=0.5 hr | 8 µg/mL | 1 µg/mL | <=0.5 hr | <=0.5 hr | <=0.5 hr | MIC50 (Burkholderia cepacia): 4 µg/mL; MIC90 (Burkholderia cepacia): 32 µg/mL; Time (Pseudomonas aeruginosa [25]): <=0.5 hr; Time (Pseudomonas aeruginosa [26]): <=0.5 hr; Time (Pseudomonas aeruginosa [27]): <=0.5 hr |
| NC[C@H]1O[C@H](O[C@H]2[C@H](O)[C@@H](O[C@H]3O[C@H](CO)[C@@H](O)[C@H](N)[C@H]3O)[C@H](N)C[C@@H]2N)[C@H](N)C[C@@H]1O [TOBRAMYCIN] | <=0.5 hr | 1 µg/mL | > 32 µg/mL | > 32 µg/mL | <=0.5 hr | <=0.5 hr | <=0.5 hr | 2 h | 32 µg/mL (≈ 68.4 µM) | <=0.5 hr | <=0.5 hr | 8 µg/mL | 2 µg/mL | <=0.5 hr | <=0.5 hr | 32 µg/mL (≈ 68.4 µM) | 1 µg/mL | 4 h | <=0.5 hr | 8 h | MIC (Pseudomonas aeruginosa [2]): 1 µg/mL (≈ 2.14 µM); MIC (Pseudomonas aeruginosa [28]): 0.25 µg/mL (≈ 0.535 µM); MIC (Pseudomonas aeruginosa [5]): 1 µg/mL (≈ 2.14 µM); MIC (Pseudomonas aeruginosa [6]): > 32 µg/mL; MIC50 (Burkholderia cepacia): > 32 µg/mL; MIC90 (Burkholderia cepacia): > 32 µg/mL; MIC (Pseudomonas aeruginosa [18]): 0.5 µg/mL (≈ 1.07 µM); MIC (Pseudomonas aeruginosa [19]): 0.25 µg/mL (≈ 0.535 µM); MIC (Pseudomonas aeruginosa [21]): 8 µg/mL (≈ 17.1 µM); Time (Pseudomonas aeruginosa [25]): <=0.5 hr; Time (Pseudomonas aeruginosa [26]): <=0.5 hr; Time (Pseudomonas aeruginosa [27]): 4 h |
